ChEMBL document CHEMBL3120102, “Structure-based design, synthesis and biological evaluation of novel anthra[1,2-d]imidazole-6,11-dione homologues as potential antitumor agents” (2013)

What was measured:
[1] = test system: MDA-MB-231; assay: Cytotoxicity against human MDA-MB-231 cells assessed as cell growth at 10 uM after 48 hrs by SRB assay; format: functional; conditions: MDA-MB-231, 48 h, read-out: Activity
Outline: (§1)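 First stage of the NCI 60 human tumour cell line screen: a single dose is tested against every line. Cell growth is read as cellular protein by sulforhodamine B colorimetry after 48 h of drug exposure, with reference to a time-zero control and to untreated plates.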

[2] = test system: SW-620; assay: Cytotoxicity against human SW620 cells assessed as cell growth at 10 uM after 48 hrs by SRB assay; format: functional; conditions: SW-620, 48 h, read-out: Activity
Outline: (§2)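 First stage of the NCI 60 human tumour cell line screen, with each compound tested at a single dose of 10. Cellular protein measured by sulforhodamine B colorimetry after 48 h drug exposure. Growth is calculated against a time-zero cell control and against plates not exposed to drug.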

[3] = test system: SR; assay: Cytotoxicity against human SR cells assessed as cell growth at 10 uM after 48 hrs by SRB assay; format: functional; conditions: read-out: Activity; outline: as §2
[4] = test system: ACHN; assay: Cytotoxicity against human ACHN cells assessed as cell growth at 10 uM after 48 hrs by SRB assay; format: functional; conditions: read-out: Activity
[5] = test system: SF-295; assay: Cytotoxicity against human SF295 cells assessed as cell growth at 10 uM after 48 hrs by SRB assay; format: functional; conditions: SF-295, 48 h, read-out: Activity; outline: as §1
[6] = target: Telomerase reverse transcriptase (Homo sapiens) (UniProt O14746); assay: Inhibition of human tert transcriptional activity assessed as SEAP activity at 100 uM after 24 hrs by SEAP reporter assay; set-up: scale not given: the % may be the effect or the level left
Telomerase reverse transcriptase (Homo sapiens), sequence (O14746 whole entry): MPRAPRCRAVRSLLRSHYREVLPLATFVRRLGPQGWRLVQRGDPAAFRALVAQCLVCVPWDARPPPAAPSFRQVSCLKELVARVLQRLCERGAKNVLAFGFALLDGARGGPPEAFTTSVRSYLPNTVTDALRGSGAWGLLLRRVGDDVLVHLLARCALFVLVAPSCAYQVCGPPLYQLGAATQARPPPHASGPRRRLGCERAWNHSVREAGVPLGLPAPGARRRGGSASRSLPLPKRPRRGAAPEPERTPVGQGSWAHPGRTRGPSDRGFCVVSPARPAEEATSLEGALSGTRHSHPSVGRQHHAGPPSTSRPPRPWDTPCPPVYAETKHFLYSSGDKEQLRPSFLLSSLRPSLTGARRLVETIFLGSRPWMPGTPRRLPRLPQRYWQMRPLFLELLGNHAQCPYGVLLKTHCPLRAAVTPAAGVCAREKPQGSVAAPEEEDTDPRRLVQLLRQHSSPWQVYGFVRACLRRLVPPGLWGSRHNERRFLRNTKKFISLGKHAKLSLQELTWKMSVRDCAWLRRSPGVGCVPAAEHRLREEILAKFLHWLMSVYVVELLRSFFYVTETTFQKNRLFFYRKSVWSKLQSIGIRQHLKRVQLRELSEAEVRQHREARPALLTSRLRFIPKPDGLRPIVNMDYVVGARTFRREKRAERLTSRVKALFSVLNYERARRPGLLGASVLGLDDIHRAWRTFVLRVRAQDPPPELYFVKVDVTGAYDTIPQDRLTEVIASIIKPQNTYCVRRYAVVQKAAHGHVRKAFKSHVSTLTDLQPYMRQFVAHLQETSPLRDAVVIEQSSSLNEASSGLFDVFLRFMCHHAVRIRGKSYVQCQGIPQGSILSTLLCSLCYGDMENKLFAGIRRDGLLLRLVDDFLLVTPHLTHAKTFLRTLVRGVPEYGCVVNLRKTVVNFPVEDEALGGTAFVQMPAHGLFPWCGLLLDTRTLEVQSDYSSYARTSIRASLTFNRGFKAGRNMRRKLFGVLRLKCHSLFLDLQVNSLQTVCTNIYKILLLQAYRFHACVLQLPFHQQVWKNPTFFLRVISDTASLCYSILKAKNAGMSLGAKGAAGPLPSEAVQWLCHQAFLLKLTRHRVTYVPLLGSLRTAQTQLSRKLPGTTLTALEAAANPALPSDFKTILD
Outline: (§3)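 Reporter assay for hTERT transcriptional activity using secreted alkaline phosphatase. About 2 × 10³ cells per well were grown for 24 h at 37 °C, then given fresh medium. Buffer was added to the medium: 2 M diethanolamine, 1 mM MgCl2 and 20 mM L-homoarginine. p-Nitrophenyl phosphate was added to 12 mM final. The rate of absorbance increase was read at 405 nm.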

[7] = test system: SNB-19; assay: Cytotoxicity against human SNB19 cells assessed as cell growth at 10 uM after 48 hrs by SRB assay; format: functional; conditions: SNB-19, 48 h, read-out: Activity; outline: as §2
[8] = test system: U-251; assay: Cytotoxicity against human U251 cells assessed as cell growth at 10 uM after 48 hrs by SRB assay; format: functional; conditions: U-251, 48 h, read-out: Activity; outline: as §2
[9] = test system: NCI-H23; assay: Cytotoxicity against human NCI-H23 cells assessed as cell growth at 10 uM after 48 hrs by SRB assay; format: functional; conditions: NCI-H23, 48 h, read-out: Activity; outline: as §1
[10] = Cytotoxicity against human H1299 cells assessed as cell viability at 1 uM after 48 hrs by MTT assay; format: functional; conditions: NCI-H1299, 48 h, read-out: Activity
Outline: (§4)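 About 2×10³ H1299 cells per well were grown for 24 h at 37 °C in 5% CO2. Compound was dissolved in DMSO immediately before use, diluted in complete medium and left on cells for 48 h. MTT was then added for 4 h at 37 °C, followed by SDS/DMF lysis buffer for 16 h at 37 °C. Absorbance was read at 550 nm.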

[11] = Cytotoxicity against human H1299 cells assessed as cell viability at 100 uM after 48 hrs by MTT assay; format: functional; conditions: NCI-H1299, 48 h, read-out: Activity; outline: as §4
[12] = test system: SF-268; assay: Cytotoxicity against human SF268 cells assessed as cell growth at 10 uM after 48 hrs by SRB assay; format: functional; conditions: SF-268, 48 h, read-out: Activity; outline: as §1
[13] = test system: SK-MEL-28; assay: Cytotoxicity against human SK-MEL-28 cells assessed as cell growth at 10 uM after 48 hrs by SRB assay; format: functional; conditions: SK-MEL-28, 48 h, read-out: Activity; outline: as §1
[14] = target: Telomerase reverse transcriptase (Homo sapiens) (UniProt O14746); assay: Inhibition of human tert transcriptional activity assessed as SEAP activity at 10 uM after 24 hrs by SEAP reporter assay; set-up: scale not given: the % may be the effect or the level left; outline: as §3
[15] = test system: SNB-75; assay: Cytotoxicity against human SNB75 cells assessed as cell growth at 10 uM after 48 hrs by SRB assay; format: functional; conditions: SNB-75, 48 h, read-out: Activity; outline: as §2
[16] = test system: KM12; assay: Cytotoxicity against human KM12 cells assessed as cell growth at 10 uM after 48 hrs by SRB assay; format: functional; conditions: KM12, 48 h, read-out: Activity
[17] = test system: NCI-H322M; assay: Cytotoxicity against human NCI-H322M cells assessed as cell growth at 10 uM after 48 hrs by SRB assay; format: functional; conditions: read-out: Activity; outline: as §1
[18] = Cytotoxicity against human UO31 cells assessed as cell growth at 10 uM after 48 hrs by SRB assay; format: functional; conditions: UO-31, 48 h, read-out: Activity; outline: as §2
[19] = test system: SK-MEL-2; assay: Cytotoxicity against human SK-MEL-2 cells assessed as cell growth at 10 uM after 48 hrs by SRB assay; format: functional; conditions: SK-MEL-2, 48 h, read-out: Activity; outline: as §1
[20] = test system: UACC-62; assay: Cytotoxicity against human UACC62 cells assessed as cell growth at 10 uM after 48 hrs by SRB assay; format: functional; conditions: UACC-62, 48 h, read-out: Activity; outline: as §2
[21] = test system: SF-539; assay: Cytotoxicity against human SF539 cells assessed as cell growth at 10 uM after 48 hrs by SRB assay; format: functional; conditions: SF-539, 48 h, read-out: Activity; outline: as §1
[22] = test system: A549; assay: Cytotoxicity against human A549 cells assessed as cell growth at 10 uM after 48 hrs by SRB assay; format: functional; conditions: A549, 48 h, read-out: Activity
[23] = test system: SK-OV-3; assay: Cytotoxicity against human SKOV3 cells assessed as cell growth at 10 uM after 48 hrs by SRB assay; format: functional; conditions: SK-OV-3, 48 h, read-out: Activity; outline: as §1
[24] = test system: TK-10; assay: Cytotoxicity against human TK10 cells assessed as cell growth at 10 uM after 48 hrs by SRB assay; format: functional; conditions: TK-10, 48 h, read-out: Activity; outline: as §2
[25] = test system: MDA-MB-435; assay: Cytotoxicity against human MDA-MB-435 cells assessed as cell growth at 10 uM after 48 hrs by SRB assay; format: functional; conditions: MDA-MB-435, 48 h, read-out: Activity; outline: as §1
[26] = test system: HOP-62; assay: Cytotoxicity against human HOP62 cells assessed as cell growth at 10 uM after 48 hrs by SRB assay; format: functional; conditions: HOP-62, 48 h, read-out: Activity
Outline: (§5)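 NCI 60-cell-line screen, first stage: compound at a single dose of […] (unit as printed) for 48 h. Cellular protein was measured by sulforhodamine B colorimetry. Growth was determined using a time-zero cell control and plates not exposed to drug.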

[27] = test system: M14; assay: Cytotoxicity against human M14 cells assessed as cell growth at 10 uM after 48 hrs by SRB assay; format: functional; conditions: M14, 48 h, read-out: Activity; outline: as §5
[28] = test system: OVCAR-8; assay: Cytotoxicity against human OVCAR8 cells assessed as cell growth at 10 uM after 48 hrs by SRB assay; format: functional; conditions: OVCAR-8, 48 h, read-out: Activity; outline: as §1
[29] = test system: IGROV-1; assay: Cytotoxicity against human IGROV1 cells assessed as cell growth at 10 uM after 48 hrs by SRB assay; format: functional; conditions: IGROV-1, 48 h, read-out: Activity
[30] = test system: NCI-H226; assay: Cytotoxicity against human NCI-H226 cells assessed as cell growth at 10 uM after 48 hrs by SRB assay; format: functional; conditions: NCI-H226, 48 h, read-out: Activity; outline: as §1
[31] = test system: NCI-H522; assay: Cytotoxicity against human NCI-H522 cells assessed as cell growth at 10 uM after 48 hrs by SRB assay; format: functional; conditions: NCI-H522, 48 h, read-out: Activity; outline: as §1

SMILES | growth at 10 µM [1] [%] | growth at 10 µM [2] [%] | growth at 10 µM [3] [%] | growth at 10 µM [4] [%] | growth at 10 µM [5] [%] | Activity [6] [%] | growth at 10 µM [7] [%] | growth at 10 µM [8] [%] | growth at 10 µM [9] [%] | viability at 1 µM [10] [%] | viability at 100 µM [11] [%] | growth at 10 µM [12] [%] | growth at 10 µM [13] [%] | Activity [14] [%] | growth at 10 µM [15] [%] | growth at 10 µM [16] [%] | growth at 10 µM [17] [%] | growth at 10 µM [18] [%] | growth at 10 µM [19] [%] | growth at 10 µM [20] [%] | also measured
O=C1c2ccccc2C(=O)c2c1ccc1nc3n(c21)CCS3 | 94 | 69.3 | 60.6 | 59.4 | 78.6 | 48 | 74.5 | 72.5 | 84.3 | 115 | 99 | 56.1 | 109 | 53 | 95.6 | 84.9 | 72.1 | 45.8 | 99.9 | 73.1 | growth at 10 µM [21]: 74.1%; growth at 10 µM [22]: 81.2%; growth at 10 µM [23]: 87.4%; growth at 10 µM [24]: 58.8%; growth at 10 µM [25]: 83.1%; growth at 10 µM [26]: 85.3%; growth at 10 µM [27]: 78.5%; growth at 10 µM [28]: 75.4%; growth at 10 µM [29]: 62.3%; growth at 10 µM [30]: 80.5%; growth at 10 µM [31]: 80.6%
CN(C)CCCSc1nc2ccc3c(c2[nH]1)C(=O)c1ccccc1C3=O | 56.2 | 26.4 | 3.09 | 24.3 | 76 | 15 | 79.7 | 74.1 | 53.8 | 108 | 22 | 53.1 | 102 | 86 | 50.5 | 20.4 | 70.8 | 25.5 | 80 | 75.4 | growth at 10 µM [21]: 57.5%; growth at 10 µM [22]: 51.6%; growth at 10 µM [23]: 32.4%; growth at 10 µM [24]: 31.7%; growth at 10 µM [25]: 72.2%; growth at 10 µM [26]: 52%; growth at 10 µM [27]: 77.3%; growth at 10 µM [28]: 61.9%; growth at 10 µM [29]: 30.9%; growth at 10 µM [30]: 74.1%; growth at 10 µM [31]: 69.3%
